Measured values of several laboratories.
Lines come from different studies, so protocols differ.
Effect on: cell growth or viability

O=c1c2cc(Cl)ccc2nc(-c2ccccc2)n1N=Cc1ccccc1 — IC50 (LLC-PK1; MTT; 72 h): 303 µM
CC(=O)O[C@@H]1CC[C@@]2(C)[C@@H](CC[C@]3(C)[C@@H]2C(=O)C=C2[C@@H]4[C@@H](C)[C@H](C)CC[C@]4(C)CC[C@]23C)[C@@]1(C)C(=O)O — IC50 (Caco-2; MTT; 6 h): 1.61 µM
CCOc1ccc(C=Nn2c(-c3ccccc3)nc3ccc(Cl)cc3c2=O)cc1 — IC50 (LLC-PK1; MTT; 72 h): 136 µM
Cc1ccc(S(=O)(=O)n2cc(CN3CCN(c4ccc(C(=O)NO)cc4)CC3)c3ccccc32)cc1 — IC50 (LLC-PK1; 48 h): 8.82 µM
COc1cccc2c1C(=O)c1c(O)c3c(c(O)c1C2=O)C[C@@](O)(C(=O)CO)C[C@@H]3O[C@H]1C[C@H](N)[C@H](O)[C@H](C)O1 — IC50 (SU-DHL-4; 96 h): 0.00506 µM
C=CC(=O)N1CCC[C@@H](n2nc(-c3ccc(Oc4ccccc4)cc3)c3c(N)ncnc32)C1 — IC50 (SU-DHL-4; resazurin; 72 h): 0.454 µM
COc1ccc(C=NNC(=O)c2cc(-c3ccccc3)n(-c3ccc(S(N)(=O)=O)cc3)n2)cc1OC — IC50 (HT-29; fluorescence; 48 h): 25.8 µM
CCOc1ccc(C=Nn2c(-c3ccccc3)nc3ccc(Cl)cc3c2=O)cc1O — IC50 (LLC-PK1; MTT; 72 h): 342 µM
Cc1nn(-c2ccc(S(=O)(=O)N3CCN(C)CC3)cc2)c2nn3nnnc3nc12 — IC50 (HT-29; MTT): 0.08 µM
O=C(CCSSc1ccccc1/C=N/NC(=O)c1ccccc1)OC[C@H]1OC(O)[C@H](O)[C@@H](O)[C@@H]1O (some centres unmarked) — IC50 (A2780; MTT): 23 µM
NS(=O)(=O)c1ccc(-n2nc(-c3nnc(S)o3)cc2-c2ccccc2)cc1 — IC50 (HT-29; fluorescence; 48 h): 39.4 µM
O=C(NO)c1ccc(N2CCN(Cc3cnc4ccccc4c3)CC2)cc1 — IC50 (LLC-PK1; 48 h): > 69.1 µM
O=c1c2cc(Cl)ccc2nc(-c2ccccc2)n1N=Cc1ccc(Br)cc1O — IC50 (LLC-PK1; MTT; 72 h): 34.8 µM
NS(=O)(=O)c1ccc(-n2nc(C(=O)NN=Cc3cccnc3)cc2-c2ccccc2)cc1 — IC50 (HT-29; fluorescence; 48 h): 32.3 µM
CC(=O)O[C@H]1C(=O)[C@@]2(C)[C@H]([C@H](OC(=O)c3ccccc3)[C@]3(O)C[C@H](OC(=O)[C@H](O)[C@@H](NC(=O)c4ccccc4)c4ccccc4)C(C)=C1C3(C)C)[C@]1(OC(C)=O)CO[C@@H]1C[C@@H]2O — IC50 (LLC-PK1; MTT; 72 h): 1.31 µM
NS(=O)(=O)c1ccc(-n2nc(-c3nnc(CCl)o3)cc2-c2ccccc2)cc1 — IC50 (HT-29; fluorescence; 48 h): 29.5 µM
COc1ccc(C=Nn2c(-c3ccccc3)nc3ccc(Cl)cc3c2=O)cc1OC — IC50 (LLC-PK1; MTT; 72 h): 462 µM
NS(=O)(=O)c1ccc(-n2nc(C(=O)NN=Cc3ccc(O)cc3)cc2-c2ccccc2)cc1 — IC50 (HT-29; fluorescence; 48 h): 19.7 µM
Cc1ccc(S(=O)(=O)n2cc(CNc3ccc(C(=O)NO)cc3)c3ccccc32)cc1 — IC50 (LLC-PK1; 48 h): 9.99 µM
CC(C)(C)c1cnc(CSc2cnc(NC(=O)C3CCN(C(=O)CCCCCCCN4Cc5cc6c(cc5C4)C(=O)N(C4CCC(=O)NC4=O)C6=O)CC3)s2)o1 (centres unmarked) — IC50 (SK-UT-1; MTT): 0.106 µM
